Screening results from PubChem BioAssay.
EBV gp42 block – inhibitors of Epstein-Barr virus glycoprotein 42; AID 1085; inhibition, % (tested at 21.74 µM); Q1HVG2; Fluorescence polarization binding assay, mP read-out; 220,000 tested, 0.42% active; in the data active = inhibition above about 50%
Target sequence (Q1HVG2 whole entry, looked up): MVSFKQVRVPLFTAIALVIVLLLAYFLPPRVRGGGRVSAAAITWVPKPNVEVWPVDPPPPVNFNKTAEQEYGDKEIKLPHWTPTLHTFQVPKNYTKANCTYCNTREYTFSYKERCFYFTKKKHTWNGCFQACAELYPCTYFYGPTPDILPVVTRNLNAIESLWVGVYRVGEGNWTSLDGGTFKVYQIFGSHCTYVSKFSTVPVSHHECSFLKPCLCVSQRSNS
LANA DNA inh – KSHV C-LANA DNA binding inhibition. MBP-C-LANA/FAM-LBS DNA binding, fluorescence polarization. inhibition, % at 9 µM. 340,000 tested, 0.078% active. AID 504423;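 active = highest replicate inhibition at or above 60% at 9 µM, even if other replicates fall short; inactive = all replicates below 60% inhibition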
T cell modulator – T cell immune modulation candidate | AID 2052 | response (vesicle binding), % at 7 µM | 2C CD8+ T cell-vesicle binding, flow cytometry; active compounds read low | 330,000 tested, 0.068% active;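 active = response, share of CD8 T cells binding vesicles, and their 90th percentile fluorescence all below set limits, cut at about 80% in these data, passing the limit was not always enough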;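 also: values below 100% mean blocked vesicle binding to the CD8+ T cells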
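Material: 2C TCR transgenic mouse naive CD8+ T cells, MACS-purified. Also added: QL9-charged Drosophila Ld/ICAM-1/B7-1 vesicles. Timing: binding 1.5 h at 37 °C. Measured by: high-throughput flow cytometry with anti-B7-1 and anti-CD8 staining. Read-out: percent CD8+ FL2 mean versus row control. Controls: Unloaded micro-vesicles (low), QL9 vesicles with 0.7% DMSO (high).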
MEX-5 binding – C. elegans MEX-5 TCR-2 RNA binding activity. Q9XUB2. MEX-5/FITC-TCR2 RNA binding, fluorescence polarization; active compounds read low. activity score (negative = inhibition of binding), % at 10 µM. 300,000 tested, 0.38% active. AID 1832;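 active = inhibition past about -25% in most replicates, and total fluorescence under double the plate's negative control median, limit read from the data; inconclusive = replicates evenly split on the limit, or fluorescence at least double controls; inactive = too little inhibition in most replicates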
GRK2 aptamer HTS – blocks RNA aptamer binding to human GRK2; bead flow cytometry, FAM-aptamer displacement from GRK2; AID 488847; P25098; inhibition of aptamer binding, % at 10 µM; 330,000 tested, 0.59% active;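 active = inhibition of aptamer binding above 40%, roughly 3 SD of noise, on plates passing a quality check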;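 also: median bead fluorescence of bound FAM aptamer so fluorescent compounds give negative values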
Keap1-Nrf2 PPI – disrupts human Keap1 binding to Nrf2 peptide; Q14145; AID 504523; inhibition, % at 9.4 µM; 340,000 tested, 0.15% active; Keap1 Kelch-Nrf2 peptide fluorescence polarization, 1536-well; in the data active = inhibition above about 12%; inconclusive = no clear call, values can overlap the other calls; inactive = below about 7.3%;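 also: human Keap1 Kelch domain with fluorescein labeled Nrf2 9mer peptide probe; higher means more block of Keap1 binding to Nrf2 peptide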
Hits are given with their value; . = inactive; ? = inconclusive; / = no result shown; + = active, no number. Most compounds without a hit are left out; they make up all but 1.3% or so of the library.

SMILES	EBV gp42 block	LANA DNA inh	T cell modulator	MEX-5 binding	GRK2 aptamer HTS	Keap1-Nrf2 PPI
CN(c1ccc(C(=O)Nc2ccccn2)cc1)S(=O)(=O)c1ccccc1	.	.	57	.	.	.
CCN(CC)c1ccc(/C=C(/C#N)c2nc3ccc(C)cc3[nH]2)c(OC(C)C)c1	67	.	.	.	.	.
CSc1nnc(N2C(=O)C(O)=C(C(=O)c3ccco3)C2c2ccccc2)s1 (stereo unspecified)	/	.	.	-40	.	.
CC1CCC(NC(=O)C2CCC(CNS(=O)(=O)c3ccccc3)CC2)CC1 (stereo unspecified)	/	.	.	.	.	.
O=C(NCc1ccccc1)C1CCCN(S(=O)(=O)c2ccc(-n3cnnn3)cc2)C1 (stereo unspecified)	/	.	.	.	.	.
COc1ccccc1-n1c(C)c2c(OC)cccc(=O)c2c1C	.	.	.	.	.	.
CCN(CC)c1ccc(C=C2C(=O)OC(c3ccccc3)OC2=O)cc1 (stereo unspecified)	91	.	.	.	.	.
COc1ccc(C(C)=O)cc1CSc1nc2cc(C(=O)O)ccc2c(=O)n1Cc1ccccc1	.	.	.	.	.	.
Cc1ccc2cc3c(N)c4c(C)ccc(C)c4nc3nc2c1	147.8	.	/	.	/	.
O=C(Nc1ccc2c(c1)OCCO2)c1cc2ccccc2o1	.	.	.	.	.	.
COc1ccc(C)cc1-n1nnnc1SCC(=O)NC1CC1	/	.	.	/	.	.
CC(=O)N(C)c1ccc(N=Nc2c(C)[nH]n(C(N)=S)c2=O)cc1	.	.	.	-32.1	.	.
C/C(=N\Nc1ccc(Cl)c(C(=O)O)c1)c1ccc[nH]1	.	.	.	-38.2	.	.
CCOC(=O)c1c(C)[nH]c(C)c1C(=O)CSc1nc2ccccc2n1CC	122.0	.	.	.	.	.
O=C(Nc1nc2ccccc2s1)c1cccc(S(=O)(=O)N2CCc3ccccc32)c1	.	.	.	.	.	.
CCN(CC)C(=O)[C@H]1C[C@H](CC(=O)NCCc2ccccn2)C(=O)N2CCc3c([nH]c4cc(-c5ccco5)ccc34)[C@]12C	/	.	/	/	.	+
CC1(C)Cc2ccccc2-c2nnc(-c3ccccc3)n21	.	.	.	.	.	.
COc1ccc(S(=O)(=O)Nc2cccc(SC)c2)cc1C(=O)N1CCOCC1	/	.	.	.	.	.
Cn1c2c(c(=O)n(C)c1=O)C(c1ccccc1Cl)CC(=O)N2 (stereo unspecified)	.	.	.	.	.	.
CCC(c1nnnn1CS(=O)(=O)c1ccc(C)cc1)N1CCN(c2nc3ccccc3s2)CC1 (stereo unspecified)	.	.	.	.	.	.
c1ccc(-c2nc(-c3ccccn3)nc(-c3ccccn3)n2)nc1	.	.	.	-39.5	.	.
CC(C)(C)NC(=O)[C@H]1CC[C@H]2[C@@H]3CC[C@H]4NC(=O)C=C[C@]4(C)[C@H]3CC[C@]12C	.	.	.	.	.	.
CCc1ccc2[nH]c(C(=O)Nc3ccc(C)c(F)c3)cc2c1	/	.	.	.	.	.
CCNc1nc(NCC)n2c(SCC(=O)Nc3ccc(F)cc3)nnc2n1	/	.	.	.	.	.
Cc1c(OCc2ccccc2)cccc1OCc1ccccc1	.	.	/	.	/	.
SMILES	EBV gp42 block	LANA DNA inh	T cell modulator	MEX-5 binding	GRK2 aptamer HTS	Keap1-Nrf2 PPI
Nc1ccc(N)c(C(=O)O)c1	107.9	110.2	.	.	88.0	.
O=C1C2=C(SCCS2)C(=O)N1c1ccccc1	.	.	.	-45.4	.	.
N#Cc1cc(C(=O)c2ccccc2O)cn(-c2nccs2)c1=O	50.9	.	.	?	.	.
CC1=NN(C(N)=S)C(=O)C1N=Nc1c(Cl)cc([N+](=O)[O-])cc1Cl (stereo unspecified)	/	.	.	-31.0	.	.
O=C1CSc2nc3ccccc3n21	.	.	.	.	.	.
O=C(OCc1c(F)cccc1Cl)c1cnccn1	.	.	.	.	.	.
CC(=O)N(C)c1ccc(N=Nc2c(C)[nH]n(-c3ccccc3)c2=O)cc1	/	.	.	.	.	.
CCCCOc1ccc(-c2cc(C(F)(F)F)c(C#N)c(SCC(=O)O)n2)cc1	60.0	.	.	?	.	.
